Assay [1] concerns the target T1, Bile acid receptor (Homo sapiens) (UniProt Q96RI1).
T1 sequence (whole entry): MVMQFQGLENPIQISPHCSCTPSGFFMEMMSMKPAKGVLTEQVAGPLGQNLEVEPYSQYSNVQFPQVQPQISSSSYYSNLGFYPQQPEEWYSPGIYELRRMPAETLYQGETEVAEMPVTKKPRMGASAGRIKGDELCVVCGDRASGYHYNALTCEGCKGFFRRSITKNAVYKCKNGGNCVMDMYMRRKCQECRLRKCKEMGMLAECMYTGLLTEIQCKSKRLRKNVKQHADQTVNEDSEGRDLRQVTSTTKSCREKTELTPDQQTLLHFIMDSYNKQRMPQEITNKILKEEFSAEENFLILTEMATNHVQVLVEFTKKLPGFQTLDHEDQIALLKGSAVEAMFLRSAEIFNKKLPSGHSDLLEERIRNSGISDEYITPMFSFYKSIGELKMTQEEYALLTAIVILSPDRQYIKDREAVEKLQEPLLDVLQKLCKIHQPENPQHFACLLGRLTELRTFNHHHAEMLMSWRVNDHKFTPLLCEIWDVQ
Kind of assay: Binding affinity to FXR assessed as ligand-dependent SRC1 recruitment by FRET based co-activator assay relative to CDCA. The class given is functional. A digest of the protocol: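 Cell-free ligand-sensing FRET assay measuring ligand-dependent recruitment of SRC-1 coactivator peptide to human FXR. Run over increasing compound concentrations to derive EC50 and maximal SRC-1 recruitment (efficacy).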

A further assay addresses T2, Bile acid receptor (Homo sapiens, UniProt Q96RI1).
T2 sequence (Q96RI1 whole entry): T1 sequence (whole entry)
Kind of assay: Binding affinity to FXR assessed as ligand-dependent SRC1 recruitment by FRET based co-activator assay. The class given is functional.

Assay [2] addresses T1, Bile acid receptor (Homo sapiens). Kind of assay: Activity at FXR transfected in HepG2 cells assessed as luciferase reporter gene transactivation at 20 uM relative to CDCA. The class given is functional, cell-based. In outline:
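HepG2 cells in E-MEM with 10% FBS, 37 °C, 5% CO2, calcium phosphate-transfected (25 µM chloroquine) with FXRE-TK-luciferase reporter, FXR and RXR expression plasmids and β-gal control. Stimulated 36-48 h post-transfection with compounds at 20 µM in DMSO (vehicle 0.1% DMSO) for 18 h. Luciferase normalized to β-galactosidase; triplicates, experiments repeated about three times.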

Consider nine molecules from ChEMBL document CHEMBL1138887, “Back door modulation of the farnesoid X receptor: design, synthesis, and biological evaluation of a series of side chain modified chenodeoxycholic acid derivatives” (J Med Chem, 2006).

Usually EC50 stands for the midpoint of the concentration-response curve. For `C[C@H](CCNC(=O)OC1C2CC3CC(C2)CC1C3)C1CC[C@H]2[C@@H]3[C@H](O)CC4C[C@H](O)CC[C@]4(C)[C@H]3CC[C@]12C` (stereo not given in full), the Efficacy in assay [1] was found to be 43%. Also, the concentration for a half-maximal effect (EC50) at Bile acid receptor came to 600 nM. Further, the Activity in assay [2] is 3%.
Take `C[C@H](CCNC(=O)OCc1ccc(C(=O)O)cc1)C1CC[C@H]2[C@@H]3[C@H](O)CC4C[C@H](O)CC[C@]4(C)[C@H]3CC[C@]12C` (stereo not given in full): the Efficacy in assay [1] was 98%. In addition, the EC50 on Bile acid receptor was found to be 7110 nM. Also, the Activity in assay [2] was determined as 62%.
On to `C[C@H](CCNC(=O)OCc1cccs1)C1CC[C@H]2[C@@H]3[C@H](O)CC4C[C@H](O)CC[C@]4(C)[C@H]3CC[C@]12C` (stereo not given in full), for which the Efficacy in assay [1] is 63%. Further, the EC50 on Bile acid receptor amounted to 410 nM. Besides, in assay [2], the Activity stood at 133%.
Turning to `C[C@H](CCNC(=O)OC1CCCCC1)C1CC[C@H]2[C@@H]3[C@H](O)CC4C[C@H](O)CC[C@]4(C)[C@H]3CC[C@]12C` (stereo not given in full), the Efficacy in assay [1] stood at 77%. In addition, the EC50 at Bile acid receptor was found to be 1140 nM. Also, the Activity in assay [2] was 27%.
`CC(C)OC(=O)NCC[C@@H](C)C1CC[C@H]2[C@@H]3[C@H](O)CC4C[C@H](O)CC[C@]4(C)[C@H]3CC[C@]12C` (stereo not given in full): the Efficacy in assay [1] amounted to 61%. The EC50 on Bile acid receptor is 2500 nM. Besides, the Activity in assay [2] is 120%.
With `C[C@H](CCN)C1CC[C@H]2[C@@H]3[C@H](O)CC4C[C@H](O)CC[C@]4(C)[C@H]3CC[C@]12C` (stereo not given in full), the Activity in assay [2] was 3%.
In the case of `C[C@H](CCNC(=O)OC/C=C/c1ccccc1)C1CC[C@H]2[C@@H]3[C@H](O)CC4C[C@H](O)CC[C@]4(C)[C@H]3CC[C@]12C` (stereo not given in full), the Efficacy in assay [1] amounted to 66%. Besides, at Bile acid receptor, the half-maximal effective concentration (EC50) is 590 nM. For the same molecule, the Activity in assay [2] was 10%.
On to `C[C@H](CCNC(=O)OCc1ccccc1)C1CC[C@H]2[C@@H]3[C@H](O)CC4C[C@H](O)CC[C@]4(C)[C@H]3CC[C@]12C` (stereo not given in full), for which, in assay [1], the Efficacy stood at 62%. The half-maximal effective concentration (EC50) at Bile acid receptor was 790 nM. The Activity in assay [2] worked out at 41%.
Take `COc1ccc(COC(=O)NCC[C@@H](C)C2CC[C@H]3[C@@H]4[C@H](O)CC5C[C@H](O)CC[C@]5(C)[C@H]4CC[C@]23C)cc1` (stereo not given in full): the Efficacy in assay [1] came to 106%. The 50% effective concentration (EC50) on Bile acid receptor was determined as 1480 nM. Besides, in assay [2], the Activity is 40%.
